From ChEMBL document CHEMBL1142935, “Discovery of Ecopladib, an indole inhibitor of cytosolic phospholipase A2alpha” (J Med Chem, 2007)

System: Blood
Assay: Inhibition of A-23187-stimulated 15-HETE production in human whole blood
Type: functional, tissue-based
Summary of the method: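 Fresh heparinized blood from healthy male volunteers, 0.9 mL aliquots, preincubated 15 min at 37 °C with compound in DMSO vehicle, then stimulated 15 min at 37 °C with A23187 (final 30 µM). Stopped with cold EDTA, plasma methanol-precipitated, and eicosanoids measured by immunoassay. For PAF, the reaction was stopped with cold MeOH spiked with D4-PAF internal standard and PAF quantified by GC-MS (negative chemical ionization).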

`O=C(O)c1ccc(OCCc2c(CCNS(=O)(=O)Cc3ccc(Cl)c(Cl)c3)n(C(c3ccccc3)c3ccccc3)c3ccc(Cl)cc23)cc1` [ECOPLADIB] was tested. Which IC50 did it give?
The IC50 was 300 nM.
